Test results from ChEMBL document CHEMBL1139241, “Structure-activity relationship studies of a new series of imidazo[2,1-f]purinones as potent and selective A(3) adenosine receptor antagonists” (Bioorg Med Chem, 2008).

Experiments:
Adenosine receptor A3 = molecular target: T1, Adenosine receptor A3 (Homo sapiens, UniProt P0DMS8); assay: Displacement of [3H]MRE3008F20 from human cloned adenosine A3 receptor expressed in CHO cells; format: cell-based
T1 sequence (P0DMS8 whole entry): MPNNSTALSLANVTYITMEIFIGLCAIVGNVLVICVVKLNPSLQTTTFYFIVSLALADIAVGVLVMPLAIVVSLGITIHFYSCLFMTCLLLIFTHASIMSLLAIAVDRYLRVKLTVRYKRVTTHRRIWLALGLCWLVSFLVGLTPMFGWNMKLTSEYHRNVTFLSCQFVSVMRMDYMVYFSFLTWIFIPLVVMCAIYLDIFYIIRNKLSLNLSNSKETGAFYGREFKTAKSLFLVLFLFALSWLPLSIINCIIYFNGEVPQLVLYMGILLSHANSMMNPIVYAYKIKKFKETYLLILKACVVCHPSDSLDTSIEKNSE

Adenosine receptor A2a = Adenosine receptor A2a (Homo sapiens, UniProt P29274); assay: Displacement of [3H]ZM241385 from human cloned adenosine A2A receptor expressed in CHO cells; format: cell-based
Adenosine receptor A2b = molecular target: T2, Adenosine receptor A2b (Homo sapiens, UniProt P29275); assay: Antagonist activity at human cloned adenosine A2B cells expressed in CHO cells assessed as inhibition of NECA-stimulated cAMP production; format: functional, cell-based
T2 sequence (P29275 whole entry): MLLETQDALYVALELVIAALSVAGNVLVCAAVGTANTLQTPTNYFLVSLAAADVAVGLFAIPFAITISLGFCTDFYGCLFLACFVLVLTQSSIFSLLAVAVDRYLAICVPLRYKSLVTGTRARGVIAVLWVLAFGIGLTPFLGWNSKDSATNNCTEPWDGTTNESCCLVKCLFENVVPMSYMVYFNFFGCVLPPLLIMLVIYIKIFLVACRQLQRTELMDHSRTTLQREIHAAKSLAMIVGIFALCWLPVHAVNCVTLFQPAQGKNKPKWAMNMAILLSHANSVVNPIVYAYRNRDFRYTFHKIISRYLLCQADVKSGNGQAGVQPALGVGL
Procedure, shortened: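 CHO cells with human A2B receptor, trypsin-detached, 1×10^6 cells/assay, in buffered salt medium pH 7.4 with 2 IU/ml adenosine deaminase and Ro 20-1724, preincubated 10 min at 37 °C. Antagonism of 100 nM NECA-stimulated cAMP. Stopped with cold 6% TCA, ether-extracted, cAMP measured by [3H]cAMP competition protein binding. IC50 from sigmoid nonlinear regression, n = 4, mean ± SEM.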

Adenosine receptor A1 = molecular target: T3, Adenosine receptor A1 (Homo sapiens, UniProt P30542); assay: Displacement of [3H]DPCPX from human cloned adenosine A1 receptor expressed in CHO cells; format: cell-based
T3 sequence (P30542 whole entry): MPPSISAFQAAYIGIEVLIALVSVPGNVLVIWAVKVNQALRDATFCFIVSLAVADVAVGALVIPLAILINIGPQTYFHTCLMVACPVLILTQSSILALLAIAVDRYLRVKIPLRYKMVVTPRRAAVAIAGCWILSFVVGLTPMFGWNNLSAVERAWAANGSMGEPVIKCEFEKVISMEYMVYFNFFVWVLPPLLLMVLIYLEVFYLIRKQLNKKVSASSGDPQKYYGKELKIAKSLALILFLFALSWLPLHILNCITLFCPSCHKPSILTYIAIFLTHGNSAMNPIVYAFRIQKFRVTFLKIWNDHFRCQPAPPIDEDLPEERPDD

Adenosine receptor A2a, sequence (P29274 whole entry): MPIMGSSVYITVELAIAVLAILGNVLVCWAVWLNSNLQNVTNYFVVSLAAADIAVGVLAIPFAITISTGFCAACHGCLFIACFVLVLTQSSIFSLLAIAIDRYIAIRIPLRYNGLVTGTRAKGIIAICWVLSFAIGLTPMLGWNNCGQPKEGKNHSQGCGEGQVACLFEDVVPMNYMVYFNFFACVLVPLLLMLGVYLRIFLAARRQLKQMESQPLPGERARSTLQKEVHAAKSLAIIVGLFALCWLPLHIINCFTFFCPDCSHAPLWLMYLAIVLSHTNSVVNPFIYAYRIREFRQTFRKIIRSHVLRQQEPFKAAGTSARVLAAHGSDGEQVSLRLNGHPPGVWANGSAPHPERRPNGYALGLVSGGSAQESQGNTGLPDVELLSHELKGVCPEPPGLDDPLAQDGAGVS

| Structure (SMILES) | Ki (Adenosine receptor A3) | Ki (Adenosine receptor A2a) | IC50 (Adenosine receptor A2b) | Ki (Adenosine receptor A1) |
| --- | --- | --- | --- | --- |
| Cc1cn2c(nc3c2c(=O)[nH]c(=O)n3Cc2ccccc2)[nH]1 | 148 nM | > 1000 nM | > 1000 nM | > 1000 nM |
| CCCn1c(=O)c2c(nc3n(CC)c(C)cn23)n(Cc2ccccc2)c1=O | 200 nM | > 1000 nM | > 1000 nM | > 1000 nM |
| Cc1cn2c(nc3c2c(=O)n(CCCO)c(=O)n3Cc2ccccc2)[nH]1 | 110 nM | > 1000 nM | > 1000 nM | > 1000 nM |
| CC(=O)Cn1c(=O)c2c(nc3[nH]c(C)cn32)n(Cc2ccccc2)c1=O | 182 nM | > 1000 nM | > 1000 nM | > 1000 nM |
| CCCn1c(=O)c2c(nc3[nH]c(-c4ccc(-c5ccccc5)cc4)cn32)n(Cc2ccccc2)c1=O | – | – | > 1000 nM | – |
| CCCn1c(=O)c2c(nc3[nH]c(-c4ccc(F)cc4)cn32)n(Cc2ccccc2)c1=O | – | – | > 1000 nM | – |
| Cc1cn2c(nc3c2c(=O)n(CCN(C)C)c(=O)n3Cc2ccccc2)[nH]1 | 98 nM | > 1000 nM | > 1000 nM | > 1000 nM |
| CCOC(=O)Cn1c(=O)c2c(nc3[nH]c(C)cn32)n(Cc2ccccc2)c1=O | 20 nM | > 1000 nM | > 1000 nM | > 1000 nM |
| Cc1cn2c3c(=O)[nH]c(=O)n(Cc4ccccc4)c3nc2n1C(C)CO (stereo not given) | > 1000 nM | > 1000 nM | > 1000 nM | > 1000 nM |
| Cn1c(=O)c2c(nc3[nH]c(-c4ccccc4)cn32)n(C)c1=O | > 1000 nM | > 1000 nM | > 1000 nM | > 1000 nM |
| C=CCn1c(=O)c2c(nc3[nH]c(C)cn32)n(Cc2ccccc2)c1=O | 5.13 nM | > 1000 nM | > 1000 nM | > 1000 nM |
| C#CCn1c(=O)c2c(nc3[nH]c(C)cn32)n(Cc2ccccc2)c1=O | 15 nM | > 1000 nM | > 1000 nM | > 1000 nM |
| CCn1c(C)cn2c3c(=O)[nH]c(=O)n(Cc4ccccc4)c3nc12 | > 1000 nM | > 1000 nM | > 1000 nM | > 1000 nM |
| CCCn1c(=O)c2c(nc3[nH]c(-c4ccccc4)cn32)n(Cc2ccccc2)c1=O | – | – | > 1000 nM | – |
| CCCn1c(=O)c2c(nc3[nH]c(-c4ccc(OC)cc4)cn32)n(Cc2ccccc2)c1=O | – | – | > 1000 nM | – |
| CCCn1c(=O)c2c(nc3[nH]c(C)cn32)n(Cc2ccccn2)c1=O | 34 nM | > 1000 nM | > 1000 nM | > 1000 nM |
| Cc1cn2c(nc3c2c(=O)n(CCO)c(=O)n3Cc2ccccc2)[nH]1 | 38 nM | > 1000 nM | > 1000 nM | > 1000 nM |
| CCCn1c(=O)c2c(nc3[nH]c(C)cn32)n(Cc2cccnc2)c1=O | 57 nM | > 1000 nM | > 1000 nM | > 1000 nM |
| CCCn1c(=O)c2c(nc3[nH]c(C)cn32)n(Cc2ccncc2)c1=O | 141 nM | > 1000 nM | > 1000 nM | > 1000 nM |
| CCCn1c(=O)c2c(nc3n2CC(c2ccccc2)=C3)n(Cc2ccccc2)c1=O | – | – | > 1000 nM | – |
